pIC50, pKi: −log10 of the molar value. Calls of active or inactive are those of the source. The calls are words filed in the database; no cut-off is given here.
How the values were obtained:
[1] = target: T1, 5-hydroxytryptamine receptor 2A (Homo sapiens, UniProt P28223); test: Activity at human 5HT2A receptor expressed in HEK293 cells assessed as [3H]inositol phosphate production by scintillation counting; assay type: functional, cell-based; details: for IC50: read-out: pIC50 (converted)
How it was run: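 HEK-293 cells transiently transfected with a mutated, constitutively active h5-HT2A receptor, labeled 18 h with […] [3H]myoinositol in serum- and myoinositol-free DMEM. Then 3 h at 37 °C in HBSS with LiCl (10 mM final), pargyline and compound. Lysis with ice-cold 0.1 M formic acid; total [3H]IP separated on AG1-X8 resin and counted by scintillation. Inverse-agonist pIC50.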

[2] = target: T1, 5-hydroxytryptamine receptor 2A; test: Displacement of [3H]DOI from human recombinant 5HT2A receptor expressed in HEK293 cells by scintillation counting; assay type: cell-based; details: in the assay text read “[125I]DOI” for “[3H]DOI”
How it was run: (§1)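 Crude membranes (5-25 μg protein) from HEK293 cells stably expressing human 5-HT2A or 5-HT2C. Radioligand [125I]DOI at 0.5 nM final; 10 μM cold DOI defines nonspecific binding. Buffer 20 mM HEPES pH 7.4, 10 mM MgCl2; 1 h at room temperature. Eight concentrations (1 pM–10 μM), each in triplicate. Vacuum filtration on GF/C, Tris wash, scintillation counting; pKi.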

[3] = target: T2, 5-hydroxytryptamine receptor 2C (Homo sapiens, UniProt P28335); test: Displacement of [3H]DOI from human recombinant 5HT2C receptor expressed in HEK293 cells by scintillation counting; assay type: cell-based; details: in the assay text read “[125I]DOI” for “[3H]DOI”; how it was run: as §1
T2 sequence (P28335 whole entry): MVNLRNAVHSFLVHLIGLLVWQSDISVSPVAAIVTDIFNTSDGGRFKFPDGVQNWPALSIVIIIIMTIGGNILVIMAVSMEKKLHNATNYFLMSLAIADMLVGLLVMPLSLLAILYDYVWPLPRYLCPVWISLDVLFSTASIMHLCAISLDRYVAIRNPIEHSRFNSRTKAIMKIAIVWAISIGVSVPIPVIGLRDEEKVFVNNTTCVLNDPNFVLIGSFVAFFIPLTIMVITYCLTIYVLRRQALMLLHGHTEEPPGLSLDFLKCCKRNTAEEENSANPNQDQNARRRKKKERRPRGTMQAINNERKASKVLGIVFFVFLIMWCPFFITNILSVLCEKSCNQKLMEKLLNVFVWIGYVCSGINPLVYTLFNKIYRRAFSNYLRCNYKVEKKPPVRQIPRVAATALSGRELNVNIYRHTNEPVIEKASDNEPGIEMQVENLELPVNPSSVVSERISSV

[4] = target: T2, 5-hydroxytryptamine receptor 2C; test: Displacement of [125I]DOI from human recombinant 5HT2C receptor expressed in HEK293 cells by scintillation counting
[5] = target: T1, 5-hydroxytryptamine receptor 2A; test: Displacement of [125I]DOI from human recombinant 5HT2A receptor expressed in HEK293 cells by scintillation counting
[6] = Half life in Wistar rat at 1.4 mg/kg, po; assay type: ADME, organism-based; design: dose 1.4 mg/kg, route oral; details: in vivo
How it was run: (§2)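 Male Wistar rats, fasted overnight, single oral dose in 80% Tween-80/20% water. Jugular vein blood sampled serially over 24 h ([…]); sodium-heparin plasma stored at -70 °C, quantified by HPLC/MS/MS (LLOQ 1 ng/mL, ULOQ 2000 ng/mL). n = 2-3 animals; noncompartmental analysis; values as mean ± SD.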

[7] = Cmax in Wistar rat at 1.4 mg/kg, po; assay type: ADME, organism-based; design: dose 1.4 mg/kg, route oral; details: in vivo; how it was run: as §2
[8] = Tmax in Wistar rat at 1.4 mg/kg, po; assay type: ADME, organism-based; design: dose 1.4 mg/kg, route oral; details: in vivo; how it was run: as §2
[9] = system: Rattus norvegicus; test: Effect on behavioral activity in Wistar rat assessed as decrease in number of non-rapid eye movement bouts at 1.4 mg/kg, po after 2 hrs; assay type: functional, organism-based; design: dose 1.4 mg/kg
How it was run: (§3)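 Male Wistar rats (300 ± 25 g) implanted for continuous EEG/EMG recording, 1 week recovery. Repeated-measures design: each rat received each treatment, including 80% Tween-80 vehicle, in random order by oral gavage. Non-REM sleep parameters scored hourly after dosing; at least five rats per compound.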

[10] = system: Rattus norvegicus; test: Effect on behavioral activity in Wistar rat assessed as increase in non-rapid eye movement bout length at 1.4 mg/kg, po after 1 hrs; assay type: functional, organism-based; design: dose 1.4 mg/kg; how it was run: as §3
[11] = target: 5-hydroxytryptamine receptor 2A (Rattus norvegicus, UniProt P14842); test: Displacement of [125I]DOI from rat recombinant 5HT2A receptor by scintillation counting
[12] = AUC (0 to infinity) in Wistar rat at 1.4 mg/kg, po; assay type: ADME, organism-based; design: time infinity, dose 1.4 mg/kg, route oral; details: plasma; how it was run: as §2
[13] = system: Rattus norvegicus; test: Effect on behavioral activity in Wistar rat assessed as increase in non-rapid eye movement delta power at 1.4 mg/kg, po after 4 hrs; assay type: functional, organism-based; design: dose 1.4 mg/kg; how it was run: as §3
[14] = system: Rattus norvegicus; test: Effect on behavioral activity in po dosed Sprague-Dawley rat assessed as reversal of DOI-induced inhibition of rearing behavior; assay type: functional
How it was run: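 Adult male Sprague-Dawley rats dosed orally with compound 45 min before DOI (0.3 mg/kg), which lowers rearing. Fifteen minutes later, rearing recorded in photocell-monitored locomotor activity cages. A dose-response curve for reversal of DOI-induced rearing decrease yields an ED50.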

T1 sequence (P28223 whole entry): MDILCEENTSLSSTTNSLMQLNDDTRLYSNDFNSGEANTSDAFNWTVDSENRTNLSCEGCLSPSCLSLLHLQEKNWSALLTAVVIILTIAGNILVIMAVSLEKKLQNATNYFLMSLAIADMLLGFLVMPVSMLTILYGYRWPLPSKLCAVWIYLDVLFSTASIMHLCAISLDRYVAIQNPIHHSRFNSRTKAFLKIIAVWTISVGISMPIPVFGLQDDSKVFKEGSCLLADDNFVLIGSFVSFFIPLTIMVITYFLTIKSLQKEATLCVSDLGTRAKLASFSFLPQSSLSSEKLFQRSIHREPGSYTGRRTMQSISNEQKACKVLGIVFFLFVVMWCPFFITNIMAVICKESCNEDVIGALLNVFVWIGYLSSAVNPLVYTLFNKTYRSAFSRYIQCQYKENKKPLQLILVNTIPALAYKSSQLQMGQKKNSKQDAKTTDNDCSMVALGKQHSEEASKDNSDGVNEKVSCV
5-hydroxytryptamine receptor 2A (Rattus norvegicus, UniProt P14842), sequence (P14842 whole entry): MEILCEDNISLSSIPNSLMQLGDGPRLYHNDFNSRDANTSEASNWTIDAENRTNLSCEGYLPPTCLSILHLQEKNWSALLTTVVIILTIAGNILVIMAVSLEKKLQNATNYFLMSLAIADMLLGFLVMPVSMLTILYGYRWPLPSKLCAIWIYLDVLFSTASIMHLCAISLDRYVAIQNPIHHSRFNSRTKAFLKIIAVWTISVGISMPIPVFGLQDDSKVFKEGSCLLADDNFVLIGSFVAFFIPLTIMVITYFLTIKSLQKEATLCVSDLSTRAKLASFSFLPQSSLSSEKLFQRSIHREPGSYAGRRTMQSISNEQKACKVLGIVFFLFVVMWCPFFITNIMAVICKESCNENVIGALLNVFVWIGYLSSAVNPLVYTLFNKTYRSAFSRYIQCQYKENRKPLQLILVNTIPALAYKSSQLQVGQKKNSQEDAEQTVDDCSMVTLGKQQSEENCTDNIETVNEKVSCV

Compound	IC50 [1]	pKi [2]	pKi [3]	pKi [4]	other results
Cn1ncc(Br)c1-c1cc(NC(=O)Nc2ccc(Cl)cc2)ccc1OC(F)(F)F	15.8 nM	9.10	7.80		
COc1ccc(NC(=O)Nc2ccc(F)c(F)c2)cc1-c1c(Cl)cnn1C	0.501 nM	9.60	7.60		
COc1ccc(NC(=O)Nc2ccc(F)cc2)cc1-c1c(Br)cnn1C(C)C	1 nM	9.60		8.40	
COc1ccc(NC(=O)Nc2ccc(F)c(F)c2)cc1-c1c(F)cnn1C	2.51 nM	8.90		6.40	
Cn1ncc(Br)c1-c1cc(NC(=O)Nc2ccc(Cl)cc2)ccc1O			7.30		pKi [5]: 9.40
CCOc1ccc(NC(=O)Nc2ccc(Cl)cc2)cc1-c1c(Br)cnn1C		9.60	8.70		
COc1ccc(NC(=O)Nc2cccc(C(C)=O)c2)cc1-c1c(Br)cnn1C	3.98 nM	8.60	6.60		
COc1ccc(NC(=O)Nc2ccc(Cl)c(C(F)(F)F)c2)cc1-c1c(Br)cnn1C	0.794 nM			8.50	pKi [5]: 9.50
COc1ccc(NC(=O)Nc2ccc(F)cc2F)cc1-c1c(Br)cnn1C [NELOTANSERIN]	0.631 nM		6.80		half-life [6]: 3 h; Cmax [7]: 44 ng/mL; pKi [5]: 9.20; Tmax [8]: 3 h; Activity [9]: Active; Activity [10]: Active; pKi [11]: 8.30; AUC(0-inf) [12]: 298 ng·h/mL; Activity [13]: Active; ED50 [14]: 0.7 mg/kg
COc1ccc(NC(=O)Nc2ccccc2F)cc1-c1c(Br)cnn1C		9.00		6.40	
COc1ccc(NC(=O)Nc2cccc(F)c2)cc1-c1c(Br)cnn1C	0.794 nM			7.40	pKi [5]: 9.50
COc1ccc(NC(=O)Nc2ccc(Cl)cc2Cl)cc1-c1c(Br)cnn1C	1.26 nM	9.70	7.60		
COc1ccc(NC(=O)Nc2ccc(N(C)C)cc2)cc1-c1c(Br)cnn1C	50.1 nM	8.80		6.40	
COc1ccc(NC(=O)Nc2ccc(Br)cc2)cc1-c1c(Br)cnn1C	0.501 nM	9.60		8.40	
COc1ccc(NC(=O)Nc2ccc(Cl)cc2C(F)(F)F)cc1-c1c(Br)cnn1C	2.51 nM	9.30	6.90		
COc1ccc(NC(=O)Nc2ccc(C(F)(F)F)cc2)cc1-c1c(Br)cnn1C	1.58 nM			8.40	pKi [5]: 9.50
Cn1ncc(Br)c1-c1cccc(NC(=O)Nc2ccc(OC(F)(F)F)cc2)c1					pIC50 [1]: 6.92
Cn1ncc(Br)c1-c1cc(NC(=O)Nc2ccc(Cl)cc2)ccc1OCc1ccccc1	7.94 nM	8.30	6.80		

Reference: ChEMBL document CHEMBL1157565, “Discovery of 1-[3-(4-bromo-2-methyl-2h-pyrazol-3-yl)-4-methoxyphenyl]-3-(2,4-difluorophenyl)urea (nelotanserin) and related 5-hydroxytryptamine2A inverse agonists for the treatment of insomnia” (J Med Chem, 2010)
